assay: Toxicity liver stage against HepG2, at 10uM; type: cell-based; parameters: test concentration 10 uM, cell line HepG2-A16-CD81EGFP; settings: human, HepG2-A16-CD81EGFP cells; read-out: INHIBITION
How it was run: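 Uninfected HepG2-A16-CD81EGFP cells, 3 × 10^3 per well, 1536-well, plated on prespotted compound at 10 μM final, parasite-free screening media added to match infected plates; puromycin 10 μM positive, DMSO 0.5% negative; run in parallel with 48 h PbLuc assay at 37 °C, 5% CO2; viability by CellTiter-Glo luminescence, normalized to controls.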

Point of comparison: `CC(CC(=O)Nc1ncn(CC(=O)NCc2ccccc2)n1)C1CC1` (stereo not drawn), cytotoxicity at 10 µM 7.12%. Against it:
- O=C(NCC1CC1)C1=NOC2(CCN(Cc3ccc(Cl)c(F)c3)C2)C1 (stereo not drawn) — higher, 13.5%
- COC(=O)c1sccc1S(=O)(=O)N1CCC(Oc2ncccc2Cl)CC1 — lower, -16.8%
- CCn1cc(Cl)c(C(=O)NCCCN(C)C)n1 — higher, 9.46%
- Cc1cccc(-n2nnnc2C(C)(C)Nc2ccccc2C)c1 — higher, 8%
- O=C1CNc2ncnc(N3CCN(Cc4ccccc4F)CC3)c2N1 — higher, 9.87%
- CCn1ccc(NC(=O)CCc2c(C)nn(C)c2C)n1 — lower, 4.01%
- Nc1cc(-c2c[nH]nc2C2CCCN2S(=O)(=O)c2ccccc2)ccn1 (stereo not drawn) — lower, 6.34%
- CN1CCCC(Cc2cc(N(C)C)ncn2)C1 (stereo not drawn) — higher, 11.1%
- Cc1nn(C)cc1-c1cc(C(=O)N2CCc3ncc(Cl)cc3C2)no1 — lower, 1.18%
- Cc1cnc2cc(C3CCN(C(=O)c4ccncc4)CC3)[nH]c2n1 — lower, -22.1%
- COCc1nc(C2CCN(Cc3ncc[nH]3)CC2)no1 — lower, -23.1%
- CN(C)C(=O)CN1CCCCC1c1nc(N)ncc1-c1ccc(Cl)cc1 (stereo not drawn) — lower, -14.9%
- CCCNC(=O)c1cncc(CC2CCCN(C)C2)c1 (stereo not drawn) — lower, -16%
- O=C(NCCO)C1(Cc2cc(-c3ccc(F)cc3F)no2)CCOCC1 — lower, 0.333%
- Cc1ccc(S(=O)(=O)N2C[C@H]3C[C@H](NC(=O)c4ccn(C)n4)[C@H]3C2)cc1 — lower, -1.11%
- CNc1cncc(C2CCCN2Cc2ccccc2OCC(=O)O)n1 (stereo not drawn) — lower, -0.105%
- O=C(Cc1cccc(F)c1F)NS(=O)(=O)c1ccc(Cl)cn1 — lower, 0.545%
- CNc1nc(CS(=O)(=O)c2ccccc2)cs1 — higher, 13%
- COc1cc(OC)cc(-c2noc(CN)n2)c1 — higher, 20.6%
- Cc1ccc(CN(C)C(=O)CNC(C)(C)c2noc(C(C)(C)C)n2)o1 — lower, 2.43%
- Cc1ncccc1C(=O)Nc1cccc(Cn2ccccc2=O)c1 — lower, 3.06%
- COc1ccc(CCN2CCCC(n3cncn3)C2)cc1 (stereo not drawn) — lower, -6.2%
- CSCC(C)N(C)C(=O)CN1CCN(c2ccccn2)CC1 (stereo not drawn) — lower, -7.59%
- O=C(CN1CCCNC1=O)N(Cc1ccccc1)CC(F)F — lower, 5.9%
- Cc1ccc(C(=O)NCc2ccnc(N3CCN(C)CC3)c2)cn1 — lower, -2.07%
- CN(C)C(=O)C1SCCc2ccccc21 (stereo not drawn) — lower, 1.81%
- O=C(Cn1cc(C2CC2)nn1)N(Cc1ccco1)CC1CCCO1 (stereo not drawn) — lower, 0.0636%
- O=S(=O)(Cc1ccon1)N1CCN(c2ccncc2Cl)CC1 — lower, -4.96%
- COc1ccc(OCCNC(=O)c2ccc3c(=O)[nH][nH]c(=O)c3c2)cc1 — lower, -4.83%
- CS(=O)(=O)NCC1CCCCN1Cc1cccc(C#N)c1 (stereo not drawn) — lower, 0.528%
- Cc1ccc(N2CCCN(C(=O)c3cccc4c3ccn4C)CC2)nn1 — lower, 0.983%
- Cc1cnn(CCNCc2cc(C)no2)c1 — higher, 8.77%
- CC1CN(S(=O)(=O)c2cc(S(C)(=O)=O)ccc2Br)c2cccnc2O1 (stereo not drawn) — lower, -0.346%
- Cc1oc(NC(=O)C(C)N2CCN(C(C)(C)CO)CC2)c(C#N)c1C (stereo not drawn) — lower, -3.62%
- Cc1nc(C)n(CC2CCCN2CC(=O)Nc2nncs2)n1 (stereo not drawn) — higher, 14.3%
- Cc1cccc(NC(=O)CN(C)C(=O)c2scnc2C)n1 — lower, -3.79%
- Cc1cc(F)ccc1NC(=O)NCC(C)N1CCOCC1 (stereo not drawn) — lower, -4.1%
- CCN(CCC(F)(F)F)S(=O)(=O)c1cccc(F)c1C#N — lower, -3.77%
- CC(C)(C)c1ncc(CNc2ccn(CCc3ccncc3)n2)s1 — higher, 26.1%
- Cc1nnc(C(NS(=O)(=O)c2cc(C)c(F)cc2F)C(C)C)[nH]1 (stereo not drawn) — lower, -6.04%
- Cc1nc(NC(=O)NCc2nc3cccc(C)c3n2C)oc1C — lower, -6.71%
- CN(Cc1ccccc1)CC(C)(C)NC(=O)c1ccon1 — higher, 13%
- C=C(C)CN(CC)Cc1nc(CC)no1 — higher, 12.6%
- CCN1CCN(c2ccc(C(=O)NCCn3ccnc3)cc2F)CC1 — higher, 10.8%
- CCCC1(CNCc2ncc[nH]2)CCC1 — lower, 2.24%
- Cc1nnc(NC(=O)CN(C)CC2CCCN2c2cccnn2)s1 (stereo not drawn) — lower, -15%
- N#CCCN(C(=O)CN1CCCC1Cc1ccccc1)c1ccccc1 (stereo not drawn) — lower, -20.7%
- CCOCCN1CCN(Cc2nc(C3CC3)no2)CC1CC (stereo not drawn) — lower, -5.75%
- COc1cc(NC(=O)c2ccccc2F)c(C(=O)N(C)C)cc1OC — lower, -14.8%
- COc1ccc(NC(C)C(=O)NCCc2cccs2)cc1F (stereo not drawn) — lower, -13.5%
- O=C(c1ccccn1)N1CC[C@@H](N2CCOCC2)[C@@H]1Cc1ccccc1 — lower, -77.9%
- CS(=O)(=O)NCc1nnc2n1CCN(CC1CC1)C2 — lower, -0.285%
- CNC(=O)[C@@]12CCO[C@@H]1CCN(S(=O)(=O)c1cccc(C)c1)C2 — lower, -1.8%
- COc1ccccc1N1CCC(N2CCOCC(CO)C2)CC1 (stereo not drawn) — lower, -6.85%
- CCC[C@H]1CN(C2CCOCC2)C[C@@H]1NC(=O)CCc1cnccn1 — lower, 3.12%
- CCCN(CCC)C(=O)c1cc(CN2CCC(O)CC2)on1 — lower, 1.29%
- CC(=O)NCCNc1nc(-c2ccccn2)nc2c1c(C)nn2C — lower, 2.72%
- CCN(Cc1ccccn1)Cc1cc(Cl)ccc1OC — lower, 1.45%
- CCn1c(C2CCN(C(=O)COCC(F)(F)C(F)F)CC2)n[nH]c1=O — lower, -55%
- CC(C)[C@]1(O)CN(C(=O)C2(Cn3cccn3)CC2)C[C@H]1C — lower, 1.79%
- Cc1nn(C)c2nc(N(C)CCN(C)C)sc12 — higher, 9.38%
- Cc1nc(O)cc(C2CCCN(C(=O)COCc3ccccc3)C2)n1 (stereo not drawn) — lower, -11%
- O=C(Cc1ccccn1)N1CCC2(CC1)[C@H](O)C[C@@H]2O — lower, -2.34%
- Cn1cc(CN2CCCC(CCc3ccc(F)c(F)c3)C2)cn1 (stereo not drawn) — lower, -6.6%
- Nc1nc2c(c(NCc3cnc4c(c3)CCC4)n1)CCNC2 — lower, 1.98%
- Cc1nccnc1N1Cc2cnn(Cc3ccc(F)cc3)c2C1 — lower, 2.45%
- CCNc1ccnc(NCC2(N(C)C)CCOCC2)n1 — lower, -0.686%
- CCc1nnc(CN(CC)C(=O)C2CC(=O)N(CC)C2)o1 (stereo not drawn) — lower, 1.97%
- Cc1ccc(-c2nnc(CCC(=O)NCc3cn(C)nc3C)o2)s1 — lower, -1.31%
- CCOCCC(=O)N(C)Cc1noc(C(C)C)n1 — lower, 6.13%
- O=C(CN1CCCC(c2ccc(C(=O)O)cc2)C1)NC1CC1 (stereo not drawn) — lower, -9.87%
- Cc1cnccc1CN1CC[C@@](C)(O)[C@H](Oc2ccccc2)C1 — lower, -1.78%
- CNS(=O)(=O)Cc1ccc(CNC(=O)c2ccccn2)cc1 — lower, -0.945%
- Cc1oc(C(=O)O)cc1S(=O)(=O)Nc1cc(Br)ccc1Cl — lower, 0.386%
- Cc1noc(Cl)c1CCC(=O)N1CCN(CC(C)(C)O)CC1 — lower, 1.61%
- Cc1nc(C)c(C(=O)NCCNc2ncccn2)s1 — lower, -3.65%
- O=C(c1csc(-c2ccccn2)n1)N1CCCC1Cn1cccn1 (stereo not drawn) — lower, -3.69%
- c1ccc(-c2nc(CNC3CCc4ncnn4C3)cs2)cc1 (stereo not drawn) — lower, -6.19%
- CC(C)c1nnc2n1CCN(Cc1ncc(-c3ccccc3)o1)C2 — lower, -12.8%
- Cc1nc(CN(C)C2CCN(CCc3cccs3)C2)no1 (stereo not drawn) — lower, 6.03%
- CCn1ccnc1CN1CCCN(C(=O)Cc2ccc(C)s2)CC1 — lower, -19%
- CN(CCCOc1ccc(F)cc1)Cc1nc2c(cnn2C)c(=O)[nH]1 — lower, -4.62%
- COCCCN(C)Cc1nc2c(cnn2C)c(=O)[nH]1 — lower, -4.2%
- Cc1nc(CNC(=O)NCC(O)c2ccc(F)c(F)c2)cs1 (stereo not drawn) — lower, -3.88%
- N#Cc1ccc(N2CCCN(C(=O)CC3CCCO3)CC2)cc1 (stereo not drawn) — lower, -4.69%
- Cc1c[nH]cc1C(=O)N1CCN(CCc2cccs2)CC1 — lower, -6.8%
- Cc1cc(C)c(CNC(=O)NCC2CCCO2)c(=O)[nH]1 (stereo not drawn) — lower, -3.76%
- Cc1ccc(C)c(OC2CCN(C(=O)c3ccc(O)nc3)CC2)c1 — lower, 3.23%
- CN1CCN(C2CCN(CC(=O)NCC(F)(F)F)CC2)C1=O — lower, -9.78%
- CN(C)CC1CN(c2cnc3ccccc3n2)CCO1 (stereo not drawn) — lower, -9.93%
- CN(Cc1ccc(F)cc1)C(=O)NCc1nnc2n1CCCCC2 — lower, -10.1%
- Cc1ccc(C(N)c2cccc(S(C)(=O)=O)c2)cc1 (stereo not drawn) — lower, 3.18%
- CCN(Cc1nc2c(cnn2C)c(=O)[nH]1)c1ccc(OC)c(OC)c1 — lower, 2.31%
- CC(O)CN1CCC(CNCc2cccc(OC(C)C)c2)CC1 (stereo not drawn) — lower, -8.16%
- CC(C)NC(=O)Nc1ccc(CNCc2cccc(OC(F)F)c2)cc1 — lower, -7.96%
- Cc1cnn(CC2CCCN2CC(=O)Nc2cc(C)nn2C)c1 (stereo not drawn) — lower, -20.1%
- Cc1nn(C)c(N2CCOCC2)c1CNCc1ccnc(N(C)C)c1 — lower, 1.97%
- CC(CN1CCOCC1)OC(=O)c1ccccc1I (stereo not drawn) — lower, -6.37%
- O=C(NC[C@]12COC[C@H]1CN(C1CCOCC1)C2)c1ccco1 — lower, -3.99%
- CS(=O)(=O)NCc1cnc2n1CCN(Cc1ccco1)CC2 — lower, -4.31%
- CN(C)C(=O)CC1CC2(CCN(c3ncccn3)CC2)c2ccccc21 (stereo not drawn) — lower, -16.7%
- Cn1ccnc1CN1CCN2C[C@H](Oc3cccc(F)c3)C[C@H]2C1 — higher, 13.6%
- c1ccc(N2CCC3(COCCN(c4ncccn4)C3)C2)nc1 (stereo not drawn) — lower, 2.78%
- Cc1ccc2c(c1)CCC21CCN(C(=O)CN(C)C)CC1 — lower, -6.25%
- Cc1noc(C)c1CN1CC[C@H]2OCC[C@@]2(C(=O)N2CCCC2)C1 — lower, -70.7%
- c1cncc(OCc2noc3c2CN(Cc2ccco2)CC3)c1 — lower, 1.71%
- Cc1ccccc1C(=O)N1Cc2c(Cn3ccnc3)nn(C)c2C1 — lower, -72.1%
- Fc1ccc(CN2CC[C@H]3O[C@@H](COCc4cccnc4)CC[C@H]32)cc1 — lower, -70%
- N#Cc1ccc(NC(=O)C2CSCN2)cc1 (stereo not drawn) — lower, 2.62%
- c1cncc(OCC2CN(Cc3ccsc3)Cc3nccn3C2)c1 (stereo not drawn) — lower, -72.4%
- CCc1c(C)[nH]c2cc(C3CCN(Cc4ccncc4C)C3)nn2c1=O (stereo not drawn) — lower, -14.1%
- CC(C)=CCN1C[C@@H]2CC[C@H]1CN(Cc1cc(=O)[nH]c(=O)[nH]1)C2 — lower, -17.3%

From ChEMBL document CHEMBL4513216, “Probing the Open Global Health Chemical Diversity Library for Multistage-Active Starting Points for Next-Generation Antimalarials” (ACS Infect Dis, 2020)
